In ChEMBL document CHEMBL1152541, “Staurosporine tethered peptide ligands that target cAMP-dependent protein kinase (PKA): optimization and selectivity profiling” (Bioorg Med Chem, 2009):
*1 amine or outer side, *2 acyl side, *3 side chain or, on linkers, in order; H or OH if unused. Where a SMILES comes first, the peptide text is derived from it. Bridges are numbered along the chain shown (N, C = ends). [ ]: non-standard residue; d: D form. The star is where a group is joined. Staurosporine = CO[C@@H]1[C@H](N(C)*)C[C@H]2O[C@]1(C)n1c3ccccc3c3c4c(c5c6ccccc6n2c5c31)C(=O)NC4; Suc = O=C(CCC(=O)[*:2])[*:1]; Dap = NC[C@H](N)C(=O)O; βAla = NCCC(=O)O

How the values were obtained:
[1] = target: Epidermal growth factor receptor (Homo sapiens) (UniProt P00533); experiment: Binding affinity to human EGFR at 500 nM by cell-based competition binding assay relative to control in presence of DTT
In short: (§1)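 Commercial (Ambit) competitive kinase-binding panel of 90 kinases measured the binding profile. Run under reducing conditions of 7.5 mM DTT. Binding is expressed relative to control.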

[2] = target: Receptor tyrosine-protein kinase erbB-2 (Homo sapiens) (UniProt P04626); experiment: Binding affinity to human ERBB2 at 500 nM by cell-based competition binding assay relative to control in presence of DTT; in short: as §1
[3] = target: Phosphatidylinositol 4,5-bisphosphate 3-kinase catalytic subunit alpha isoform (Homo sapiens) (UniProt P42336); experiment: Binding affinity to human PIK3Calpha at 500 nM by cell-based competition binding assay relative to control in presence of DTT
[4] = target: Vascular endothelial growth factor receptor 2 (Homo sapiens) (UniProt P35968); experiment: Binding affinity to human VEGFR2 at 500 nM by cell-based competition binding assay relative to control in presence of DTT
[5] = target: Cyclin-dependent kinase 19 (Homo sapiens) (UniProt Q9BWU1); experiment: Binding affinity to human CDK11 at 500 nM by cell-based competition binding assay relative to control in presence of DTT
In short: (§2)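 Kinase binding profiling ran on a commercial (Ambit) competitive binding screen against a panel of 90 kinases. The screen used reducing conditions with 7.5 mM DTT. To withstand the DTT, the bivalent ligand was tested as its amide isostere, with the disulfide replaced. A staurosporine derivative carrying a 3 β-alanine linker was run as the reference compound.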

[6] = target: Receptor-type tyrosine-protein kinase FLT3 (Homo sapiens) (UniProt P36888); experiment: Binding affinity to human FLT3 at 500 nM by cell-based competition binding assay relative to control in presence of DTT; in short: as §1
[7] = target: Mitogen-activated protein kinase 10 (Homo sapiens) (UniProt P53779); experiment: Binding affinity to human JNK3 at 500 nM by cell-based competition binding assay relative to control in presence of DTT
In short: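 Competition binding screen (Ambit) across a panel of 90 kinases, scoring test ligand displacement of each kinase's binding relative to control. The screen ran under reducing conditions with 7.5 mM DTT.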

[8] = target: Dual specificity mitogen-activated protein kinase kinase 1 (Homo sapiens) (UniProt Q02750); experiment: Binding affinity to human MEK1 at 500 nM by cell-based competition binding assay relative to control in presence of DTT
In short: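 Kinase binding profile from a commercial panel of 90 kinases, run as a competitive binding assay. The panel was screened under reducing conditions of 7.5 mM DTT. Signal was compared with the untreated control.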

[9] = target: Dual specificity mitogen-activated protein kinase kinase 2 (Homo sapiens) (UniProt P36507); experiment: Binding affinity to human MEK2 at 500 nM by cell-based competition binding assay relative to control in presence of DTT
[10] = target: Glycogen synthase kinase-3 beta (Homo sapiens) (UniProt P49841); experiment: Binding affinity to human GSK3-beta at 200 nM by cell-based competition binding assay relative to control in presence of DTT; in short: as §1
[11] = target: Mitogen-activated protein kinase kinase kinase 9 (Homo sapiens) (UniProt P80192); experiment: Binding affinity to human MLK1 at 200 nM by cell-based competition binding assay relative to control in presence of DTT
[12] = target: Cyclin-dependent kinase 16 (Homo sapiens) (UniProt Q00536); experiment: Binding affinity to human PCTK1 at 200 nM by cell-based competition binding assay relative to control in presence of DTT
[13] = target: RAC-alpha serine/threonine-protein kinase (Homo sapiens) (UniProt P31749); experiment: Binding affinity to human AKT1 at 200 nM by cell-based competition binding assay relative to control in presence of DTT; in short: as §2
[14] = target: Tyrosine-protein kinase BTK (Homo sapiens) (UniProt Q06187); experiment: Binding affinity to human BTK at 200 nM by cell-based competition binding assay relative to control in presence of DTT; in short: as §2
[15] = target: Cyclin-dependent kinase 19 (Homo sapiens) (UniProt Q9BWU1); experiment: Binding affinity to human CDK11 at 200 nM by cell-based competition binding assay relative to control in presence of DTT; in short: as §2
[16] = target: Proto-oncogene tyrosine-protein kinase receptor Ret (Homo sapiens) (UniProt P07949); experiment: Binding affinity to human RET at 200 nM by cell-based competition binding assay relative to control in presence of DTT
[17] = target: T1, Testis-specific serine/threonine-protein kinase 1 (Homo sapiens) (UniProt Q9BXA7); experiment: Binding affinity to human TSSK1 at 200 nM by cell-based competition binding assay relative to control in presence of DTT
T1 sequence (whole entry): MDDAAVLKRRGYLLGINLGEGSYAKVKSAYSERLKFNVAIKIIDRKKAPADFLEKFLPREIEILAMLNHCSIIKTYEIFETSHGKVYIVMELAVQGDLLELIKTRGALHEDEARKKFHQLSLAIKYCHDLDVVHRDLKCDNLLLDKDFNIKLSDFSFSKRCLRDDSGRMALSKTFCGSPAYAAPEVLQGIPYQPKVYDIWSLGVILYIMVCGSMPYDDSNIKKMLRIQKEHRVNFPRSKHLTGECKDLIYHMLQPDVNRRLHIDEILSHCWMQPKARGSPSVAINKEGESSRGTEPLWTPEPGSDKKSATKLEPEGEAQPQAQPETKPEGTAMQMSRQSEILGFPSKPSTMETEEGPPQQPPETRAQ

[18] = target: Tyrosine-protein kinase BTK (Homo sapiens) (UniProt Q06187); experiment: Binding affinity to human BTK at 50 nM by cell-based competition binding assay relative to control in presence of DTT; in short: as §2
[19] = target: Epidermal growth factor receptor (Homo sapiens) (UniProt P00533); experiment: Binding affinity to human EGFR at 50 nM by cell-based competition binding assay relative to control in presence of DTT; in short: as §1
[20] = tested on: Epidermal growth factor receptor (Homo sapiens), P00533 [L858R]; experiment: Binding affinity to human EGFR L858R mutant at 50 nM by cell-based competition binding assay relative to control in presence of DTT; in short: as §1
[21] = target: Serine/threonine-protein kinase PAK 4 (Homo sapiens) (UniProt O96013); experiment: Binding affinity to human PAK4 at 50 nM by cell-based competition binding assay relative to control in presence of DTT
[22] = target: Phosphatidylinositol 4,5-bisphosphate 3-kinase catalytic subunit alpha isoform (Homo sapiens) (UniProt P42336); experiment: Binding affinity to human PIK3Calpha at 50 nM by cell-based competition binding assay relative to control in presence of DTT
[23] = target: Receptor tyrosine-protein kinase erbB-2 (Homo sapiens) (UniProt P04626); experiment: Binding affinity to human ERBB2 at 50 nM by cell-based competition binding assay relative to control in presence of DTT; in short: as §1
[24] = target: Focal adhesion kinase 1 (Homo sapiens) (UniProt Q05397); experiment: Binding affinity to human PTK2 at 50 nM by cell-based competition binding assay relative to control in presence of DTT
[25] = target: Fibroblast growth factor receptor 3 (Homo sapiens) (UniProt P22607); experiment: Binding affinity to human FGFR3 at 50 nM by cell-based competition binding assay relative to control in presence of DTT; in short: as §1
[26] = target: cAMP-dependent protein kinase catalytic subunit alpha (Homo sapiens) (UniProt P17612); experiment: Binding affinity to human PKACalpha at 50 nM by cell-based competition binding assay relative to control in presence of DTT

Sequence of Receptor tyrosine-protein kinase erbB-2 (Homo sapiens) (P04626 whole entry, canonical isoform): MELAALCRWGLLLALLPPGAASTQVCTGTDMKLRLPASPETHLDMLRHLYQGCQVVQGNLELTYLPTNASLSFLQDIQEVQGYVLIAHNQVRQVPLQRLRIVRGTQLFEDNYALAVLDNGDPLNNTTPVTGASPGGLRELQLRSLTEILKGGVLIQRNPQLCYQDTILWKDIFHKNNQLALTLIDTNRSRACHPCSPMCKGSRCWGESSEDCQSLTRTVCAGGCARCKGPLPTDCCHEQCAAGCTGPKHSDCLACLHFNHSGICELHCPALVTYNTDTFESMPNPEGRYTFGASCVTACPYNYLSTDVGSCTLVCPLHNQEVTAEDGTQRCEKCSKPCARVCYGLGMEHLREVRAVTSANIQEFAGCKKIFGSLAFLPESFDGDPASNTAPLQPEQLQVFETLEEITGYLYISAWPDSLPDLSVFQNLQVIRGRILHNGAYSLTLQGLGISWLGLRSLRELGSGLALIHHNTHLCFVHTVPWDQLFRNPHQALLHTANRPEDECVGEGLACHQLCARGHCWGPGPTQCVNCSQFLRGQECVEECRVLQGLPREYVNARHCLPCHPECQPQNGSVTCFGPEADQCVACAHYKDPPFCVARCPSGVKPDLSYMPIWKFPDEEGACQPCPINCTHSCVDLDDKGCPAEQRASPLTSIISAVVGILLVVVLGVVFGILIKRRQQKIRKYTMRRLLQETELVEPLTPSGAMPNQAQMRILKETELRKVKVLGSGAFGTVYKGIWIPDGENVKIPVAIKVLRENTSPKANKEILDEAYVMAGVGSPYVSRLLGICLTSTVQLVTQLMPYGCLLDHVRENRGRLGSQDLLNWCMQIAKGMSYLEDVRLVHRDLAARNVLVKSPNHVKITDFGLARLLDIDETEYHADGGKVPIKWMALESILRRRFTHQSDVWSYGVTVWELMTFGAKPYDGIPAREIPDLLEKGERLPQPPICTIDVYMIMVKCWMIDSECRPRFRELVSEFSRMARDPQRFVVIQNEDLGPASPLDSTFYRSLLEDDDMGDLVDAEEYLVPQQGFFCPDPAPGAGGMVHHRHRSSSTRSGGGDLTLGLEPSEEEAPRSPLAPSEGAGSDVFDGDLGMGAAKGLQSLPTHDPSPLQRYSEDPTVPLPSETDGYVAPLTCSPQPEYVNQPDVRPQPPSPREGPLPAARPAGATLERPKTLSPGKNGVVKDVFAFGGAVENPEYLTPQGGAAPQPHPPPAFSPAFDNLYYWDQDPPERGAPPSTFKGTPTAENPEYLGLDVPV
Sequence of Phosphatidylinositol 4,5-bisphosphate 3-kinase catalytic subunit alpha isoform (Homo sapiens) (P42336 whole entry, canonical isoform): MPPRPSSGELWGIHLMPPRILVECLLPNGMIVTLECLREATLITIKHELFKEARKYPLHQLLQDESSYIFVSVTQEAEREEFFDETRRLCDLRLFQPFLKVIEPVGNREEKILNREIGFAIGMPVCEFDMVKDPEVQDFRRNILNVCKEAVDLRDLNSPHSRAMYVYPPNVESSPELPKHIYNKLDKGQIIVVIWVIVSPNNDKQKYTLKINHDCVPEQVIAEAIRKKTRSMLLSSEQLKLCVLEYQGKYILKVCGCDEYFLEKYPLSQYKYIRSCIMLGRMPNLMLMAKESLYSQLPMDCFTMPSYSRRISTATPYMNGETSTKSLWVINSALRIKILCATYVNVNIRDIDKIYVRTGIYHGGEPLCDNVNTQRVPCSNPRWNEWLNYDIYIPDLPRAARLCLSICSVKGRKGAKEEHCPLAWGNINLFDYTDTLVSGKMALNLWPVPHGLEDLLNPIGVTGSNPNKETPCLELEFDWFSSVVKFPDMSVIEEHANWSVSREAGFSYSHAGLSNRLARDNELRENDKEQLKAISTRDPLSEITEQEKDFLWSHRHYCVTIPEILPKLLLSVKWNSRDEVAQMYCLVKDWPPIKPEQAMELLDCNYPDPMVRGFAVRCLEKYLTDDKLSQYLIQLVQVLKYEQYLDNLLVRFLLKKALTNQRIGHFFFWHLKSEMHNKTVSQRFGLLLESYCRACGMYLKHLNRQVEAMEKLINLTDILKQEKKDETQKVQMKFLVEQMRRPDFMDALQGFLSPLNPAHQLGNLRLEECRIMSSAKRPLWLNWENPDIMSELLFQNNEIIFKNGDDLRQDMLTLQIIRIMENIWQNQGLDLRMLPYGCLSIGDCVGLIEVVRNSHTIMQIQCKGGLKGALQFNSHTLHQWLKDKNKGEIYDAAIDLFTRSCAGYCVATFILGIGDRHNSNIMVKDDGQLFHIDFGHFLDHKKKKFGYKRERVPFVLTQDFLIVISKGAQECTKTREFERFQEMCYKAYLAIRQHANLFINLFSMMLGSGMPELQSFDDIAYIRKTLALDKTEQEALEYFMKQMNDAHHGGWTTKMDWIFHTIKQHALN
Sequence of Tyrosine-protein kinase BTK (Homo sapiens) (Q06187 whole entry): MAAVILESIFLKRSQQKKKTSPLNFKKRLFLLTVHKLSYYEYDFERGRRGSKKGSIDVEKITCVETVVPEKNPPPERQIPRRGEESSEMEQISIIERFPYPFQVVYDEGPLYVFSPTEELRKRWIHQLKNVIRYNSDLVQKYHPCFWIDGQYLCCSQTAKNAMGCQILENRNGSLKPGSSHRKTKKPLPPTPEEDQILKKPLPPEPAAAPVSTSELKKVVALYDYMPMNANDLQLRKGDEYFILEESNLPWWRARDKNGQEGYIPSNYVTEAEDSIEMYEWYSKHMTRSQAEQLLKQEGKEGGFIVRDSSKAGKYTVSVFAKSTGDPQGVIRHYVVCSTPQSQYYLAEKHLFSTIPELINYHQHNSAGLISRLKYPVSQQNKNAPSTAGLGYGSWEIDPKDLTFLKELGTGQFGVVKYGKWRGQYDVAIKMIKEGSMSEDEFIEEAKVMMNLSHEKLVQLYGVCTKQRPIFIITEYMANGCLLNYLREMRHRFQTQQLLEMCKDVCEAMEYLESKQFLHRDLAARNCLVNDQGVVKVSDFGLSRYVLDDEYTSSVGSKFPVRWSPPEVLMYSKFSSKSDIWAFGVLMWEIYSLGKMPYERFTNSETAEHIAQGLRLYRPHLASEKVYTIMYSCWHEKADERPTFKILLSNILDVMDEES
Sequence of Cyclin-dependent kinase 19 (Homo sapiens) (Q9BWU1 whole entry): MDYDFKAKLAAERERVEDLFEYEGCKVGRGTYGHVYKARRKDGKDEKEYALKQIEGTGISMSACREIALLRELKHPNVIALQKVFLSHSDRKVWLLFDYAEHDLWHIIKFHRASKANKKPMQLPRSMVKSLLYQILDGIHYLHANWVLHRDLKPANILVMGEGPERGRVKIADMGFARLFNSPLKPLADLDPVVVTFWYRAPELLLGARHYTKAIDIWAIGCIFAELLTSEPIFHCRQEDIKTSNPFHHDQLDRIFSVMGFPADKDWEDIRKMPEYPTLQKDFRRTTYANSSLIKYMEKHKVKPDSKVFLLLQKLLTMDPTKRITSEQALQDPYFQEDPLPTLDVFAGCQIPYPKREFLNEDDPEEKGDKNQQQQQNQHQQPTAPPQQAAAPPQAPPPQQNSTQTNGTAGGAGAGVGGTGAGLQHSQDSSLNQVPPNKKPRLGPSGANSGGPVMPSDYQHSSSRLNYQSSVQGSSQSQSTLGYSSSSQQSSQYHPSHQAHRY
Sequence of Dual specificity mitogen-activated protein kinase kinase 2 (Homo sapiens) (P36507 whole entry): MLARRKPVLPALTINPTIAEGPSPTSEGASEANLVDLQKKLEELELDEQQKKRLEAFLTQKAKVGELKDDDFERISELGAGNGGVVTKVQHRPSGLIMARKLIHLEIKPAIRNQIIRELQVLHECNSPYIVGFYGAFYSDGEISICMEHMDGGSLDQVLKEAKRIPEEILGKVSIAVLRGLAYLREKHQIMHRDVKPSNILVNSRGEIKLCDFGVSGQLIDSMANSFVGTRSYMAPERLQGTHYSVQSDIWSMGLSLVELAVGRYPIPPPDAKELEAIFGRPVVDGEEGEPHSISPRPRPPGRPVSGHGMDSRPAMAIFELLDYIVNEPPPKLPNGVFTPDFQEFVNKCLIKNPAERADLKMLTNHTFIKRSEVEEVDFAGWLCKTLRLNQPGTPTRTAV
Sequence of Dual specificity mitogen-activated protein kinase kinase 1 (Homo sapiens) (Q02750 whole entry): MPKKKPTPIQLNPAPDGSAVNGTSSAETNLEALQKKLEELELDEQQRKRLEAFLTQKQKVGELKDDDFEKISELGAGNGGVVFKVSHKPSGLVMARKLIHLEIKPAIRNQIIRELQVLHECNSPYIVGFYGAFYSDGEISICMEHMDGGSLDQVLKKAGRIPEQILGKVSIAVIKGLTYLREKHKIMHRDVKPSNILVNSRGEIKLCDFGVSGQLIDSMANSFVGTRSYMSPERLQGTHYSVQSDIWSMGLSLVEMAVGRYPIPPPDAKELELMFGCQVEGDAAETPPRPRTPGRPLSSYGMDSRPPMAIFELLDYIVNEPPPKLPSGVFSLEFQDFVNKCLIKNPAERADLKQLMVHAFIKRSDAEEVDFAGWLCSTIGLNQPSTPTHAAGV
Sequence of Serine/threonine-protein kinase PAK 4 (Homo sapiens) (O96013 whole entry, looked up, canonical isoform): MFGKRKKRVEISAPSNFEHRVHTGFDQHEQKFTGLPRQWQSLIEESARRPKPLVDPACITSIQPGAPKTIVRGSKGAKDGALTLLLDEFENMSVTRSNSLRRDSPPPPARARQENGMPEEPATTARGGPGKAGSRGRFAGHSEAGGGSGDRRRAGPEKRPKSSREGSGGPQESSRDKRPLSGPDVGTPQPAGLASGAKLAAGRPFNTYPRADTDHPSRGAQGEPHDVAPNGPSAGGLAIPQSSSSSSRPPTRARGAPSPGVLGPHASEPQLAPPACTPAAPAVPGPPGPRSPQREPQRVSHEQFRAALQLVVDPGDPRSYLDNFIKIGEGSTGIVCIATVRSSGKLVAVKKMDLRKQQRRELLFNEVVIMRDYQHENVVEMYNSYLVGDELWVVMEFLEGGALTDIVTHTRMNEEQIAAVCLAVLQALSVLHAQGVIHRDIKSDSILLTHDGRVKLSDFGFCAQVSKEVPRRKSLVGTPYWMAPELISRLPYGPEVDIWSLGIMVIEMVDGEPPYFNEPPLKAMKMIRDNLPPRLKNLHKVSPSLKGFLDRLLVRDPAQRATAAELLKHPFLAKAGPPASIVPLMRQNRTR

## CO[C@@H]1[C@H](N(C)C(=O)CCC(=O)NCCC(=O)NCCC(=O)NCCC(N)=O)C[C@H]2O[C@]1(C)n1c3ccccc3c3c4c(c5c6ccccc6n2c5c31)C(=O)NC4
[1]
  Activity: 54%
[2]
  Activity: 95%
[3]
  Activity: 100%
[4]
  Activity: 36%
[5]
  Activity: 61%
[6]
  Activity: 0.35%
[7]
  Activity: 55%
[8]
  Activity: 100%
[9]
  Activity: 86%

## CO[C@@H]1[C@H](N(C)C(=O)CCC(=O)NCCC(=O)NCCC(=O)NCCC(=O)NCCC(=O)NCCC(=O)NCCC(=O)NCCC(=O)N[C@H]2CSSC[C@@H](C(=O)NCC(N)=O)NC(=O)CNC(=O)[C@H](Cc3ccccc3)NC(=O)[C@H](C(C)C)NC(=O)[C@H](CCCNC(=N)N)NC(=O)[C@H](Cc3ccccc3)NC(=O)[C@H](C(C)C)NC2=O)C[C@H]2O[C@]1(C)n1c3ccccc3c3c4c(c5c6ccccc6n2c5c31)C(=O)NC4 ({Staurosporine-Suc-βAla-βAla-βAla-βAla-βAla-βAla-βAla}-CVFRVFGCG-NH2; disulfide 1-8)
[10]
  Activity: 100%
[11]
  Activity: 0.65%
[12]
  Activity: 94%
[13]
  Activity: 100%
[14]
  Activity: 62%
[15]
  Activity: 87%
[16]
  Activity: 40%
[17]
  Activity: 17%

## CO[C@@H]1[C@H](N(C)C(=O)CCC(=O)NCCC(=O)NCCC(=O)NCCC(=O)NCCC(=O)NCCC(=O)NCCC(=O)NCCC(=O)N[C@H]2CNC(=O)C[C@@H](C(N)=O)NC(=O)CNC(=O)[C@H](Cc3ccccc3)NC(=O)[C@H](C(C)C)NC(=O)[C@H](CCCNC(=N)N)NC(=O)[C@H](Cc3ccccc3)NC(=O)[C@H](C(C)C)NC2=O)C[C@H]2O[C@]1(C)n1c3ccccc3c3c4c(c5c6ccccc6n2c5c31)C(=O)NC4 ({Staurosporine-Suc-βAla-βAla-βAla-βAla-βAla-βAla-βAla}-[Dap]VFRVFGD-NH2; lactam 1-8)
[18]
  Activity: 98%
[19]
  Activity: 87%
[20]
  Activity: 100%
[21]
  Activity: 90%
[22]
  Activity: 100%
[23]
  Activity: 100%
[24]
  Activity: 100%
[25]
  Activity: 100%
[26]
  Activity: 10%
